The text below walks through data of paper PMC7251976 (Nature chemical biology, 2020).

The test system of data set [1] is LOX-IMVI cells. Kind of data set: Cell viability assay. The format is cell-based, human. An outline of the steps:
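LOX-IMVI cells seeded at 1000/well, left to adhere 24 h, then exposed to compound for 72 h. Viability read as cellular ATP by CellTiter-Glo. For rescue, one of the following was added at seeding: fer-1 1.5 μM, lip-1 1 μM, DFO 50 μM or zileuton 10 μM. Rescue data plotted as mean ± s.e.m. of 4 technical replicates.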

Data set [2] deals with T1, GPX4 (Homo sapiens, UniProt P36969).
T1 sequence (P36969 1-170 isoform P36969-2): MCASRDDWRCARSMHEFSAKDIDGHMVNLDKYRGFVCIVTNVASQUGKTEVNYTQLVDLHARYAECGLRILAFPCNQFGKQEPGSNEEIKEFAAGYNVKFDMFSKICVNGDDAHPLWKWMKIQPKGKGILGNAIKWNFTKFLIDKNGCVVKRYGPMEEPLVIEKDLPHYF
Kind of data set: Intact-cell cellular thermal shift assay. To be noted: intact LOX-IMVI cells, 10 μM, 1 h. Type of data set: binding. An outline of the steps: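 Intact cells treated with 10 μM compound or 0.1% DMSO for 1 h at 37 °C, then washed, trypsinised and aliquoted (~1 million cells each). Aliquots heated 3 min at about 40–67 °C in 3 °C steps. After lysis, insoluble material removed (20,000 rcf, 20 min, 4 °C) and soluble GPX4 measured by western blot. HCC4006 data: mean ± s.e.m., n ≥ 4 biologically independent samples.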

Data set [3] has as its target T1, GPX4. In words: Lysate CETSA. Type of data set: binding. The note with it: assay format not stated in main text (Supplementary Fig. 11h,i). An outline of the steps: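 Lysate from untreated cells diluted in PBS (pH 7.4) to 1 mg/mL total protein. Treated with 10 μM compound or 0.1% DMSO at 37 °C. Aliquots heated 3 min across a temperature gradient (typically 40–67 °C, 3 °C steps) and spun at 20,000 rcf. Soluble GPX4 assessed by western blot. HCC4006 data: mean ± s.e.m., n = 3 biologically independent samples.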

Data set [4] concerns the target T2, FLAG-GPX4^WT in HEK293–6E cells (Homo sapiens, UniProt P36969).
T2 sequence (P36969 1-170 isoform P36969-2): T1 sequence (P36969 1-170 isoform P36969-2)
In words: In-cell GPX4 mass spectrometry binding assay. The note with it: cells, 10 μM, 1 h. An outline of the steps: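 HEK293-6E cells transfected with FLAG-GPX4WT plus SBP2 plasmids and harvested 72 h after seeding. Compound (1, 10 or 20 μM) added 1, 4 or 24 h before harvest; viability monitored. Lysis at pH 7.4 (50 mM sodium phosphate, 300 mM NaCl, 0.1% NP-40, protease inhibitors). GPX4 isolated by anti-FLAG chromatography, C4-desalted, then denaturing Q-TOF MS with deconvolution to read adduct mass.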

In data set [5] the target is T3, purified GPX4 (Homo sapiens, UniProt P36969).
T3 sequence (P36969 1-170 isoform P36969-2): T1 sequence (P36969 1-170 isoform P36969-2)
In words: Binding to purified GPX4 protein.

Data set [6] has as its system LOX-IMVI cells. In words: Metabolite identification in cells. Type of data set: in vitro ADME, human. An outline of the steps:
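LOX-IMVI cells kept in serum-free Williams' medium E with 1 μM ferrostatin-1 and given test compound at 10 μM. Aliquots stopped with acetonitrile at 0, 2, 6, 24 and 48 h and centrifuged. Supernatants profiled by HPLC-DAD-HRMS; metabolite and adduct structures assigned by HPLC-MS/MS.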

A short description of data set [7]: Chemical stability in solution / on storage. The note with it: prolonged periods at room temperature as a solution in DMSO. Type of data set: physicochemical.
A short description of data set [8]: Stability profiling of GPX4 inhibitors. Type of data set: in vitro ADME. To be noted: Supplementary Table 3.
A short description of data set [9]: Compound solubility. Type of data set: physicochemical.
Data set [10] is described as follows: Pharmacokinetic study in mice after oral administration. The format is in vivo. To be noted: SCID mice, 50 mg/kg oral, over 24 h. An outline of the steps:
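SCID mice given a single oral 50 mg/kg dose in PEG400/ethanol (90/10, v/v). Blood sampled at 1, 3, 6 and 24 h into lithium heparin tubes and centrifuged for plasma. Plasma precipitated with acetonitrile (1/5, v/v) and analysed by LC-MS/MS. Plotted as mean ± s.d.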

Data set [11] is described as follows: Toxicity. Type of data set: in vivo. To be noted: mice.

For `O=C(/C(C[N+](=O)[O-])=N/O)N1CCN(C(c2ccc(Cl)cc2)c2ccc(Cl)cc2)CC1` [JKE-1674], the “cell-killing activity / potency” value in data set [1] (72 h) was “equipotent to ML210”. Moreover, in data set [1] (co-treatment with fer-1 (1.5 μM), lip-1 or DFO), the “rescue of cell-killing activity by ferroptosis inhibitors” value is “completely rescued”. For the same compound, the “effect on GPX4 thermal stability” value in data set [2] is given as “thermal stabilization”. For the same compound, in [3], the “engagement of GPX4 in cell lysate” value was “unable to engage”. Also, the “covalent GPX4 adduct mass increase” value in data set [4] is given as “+434 Da”. For the same compound, in data set [5], the “engagement of purified recombinant GPX4” value is listed as “unable to engage”. In addition, the “mass of adducts formed with cysteine and glutathione in cells” value in [6] is recorded as “+434 Da”. Moreover, the storage stability entry in data set [7] is “can decompose”. In addition, the “stability compared to chloroacetamide inhibitors” value in [8] is recorded as “far greater stability”. Also, the “solubility compared to ML210 and chloroacetamide inhibitors” value in [9] is on record as “improves upon the solubility”. Moreover, in data set [10], the “detection in serum/plasma after oral dosing” value is “can be detected”. In [11] (50 mg/kg, 7 consecutive dosing days), the “average body weight loss” value is listed as at most 10%. Also, the tolerability entry in data set [11] (doses higher than 50 mg/kg) is listed as “not tolerated”.
